Assay results of several laboratories.
Lines come from different studies, so protocols differ.
Medium: Caco-2

| Structure (SMILES) | concentration | time | pH | measurement | value |
| --- | --- | --- | --- | --- | --- |
| Cc1c(C(=O)O)ccc2c3n(nc12)[C@@H]1[C@H](C3)N(CC2CC2)[C@@]2(C(=O)Nc3cc(Cl)ccc32)[C@H]1c1cccc(Cl)c1F |  |  |  | Papp A→B | 84 ×10⁻⁶ cm/s |
| C[C@H]1O[C@@H](O[C@H]2[C@@H](O)C[C@H](O[C@H]3[C@@H](O)C[C@H](O[C@H]4CC[C@@]5(C)[C@H](CC[C@@H]6[C@@H]5C[C@@H](O)[C@]5(C)[C@@H](C7=CC(=O)OC7)CC[C@]65O)C4)O[C@@H]3C)O[C@@H]2C)C[C@H](O)[C@@H]1O | 5 µM | 2 h |  | Papp A→B | 0.27 ×10⁻⁶ cm/s |
| N#Cc1cc(-c2ccc(C(=O)N3CCNCC3)cc2)ccc1-n1cc(O)c(=O)c(C(=O)O)c1 |  |  |  | Papp A→B | 0.3 ×10⁻⁶ cm/s |
| Cn1nc2c(=O)n(C3CC3)ncc2c1[C@](O)(c1cnc(C(F)(F)F)c(Cl)c1)C(F)(F)F |  |  |  | Papp A→B | 43.4 ×10⁻⁶ cm/s |
| N#C[C@@]12C[C@@H]1[C@@H](n1cnc3c(N[C@@H](C4CCC4)C4CC4)nc(I)nc31)[C@H](O)[C@@H]2O |  |  |  | Papp A→B | 5.97 ×10⁻⁶ cm/s |
| Cc1c(N(C)C)ccc2cc(C(=O)NS(=O)(=O)c3ccccc3-c3ccccc3)oc12 | 2 µM | 2 h | pH 7.2 | Papp B→A | 14.3 ×10⁻⁶ cm/s |
| O=C(O)c1cn(-c2ccc(-c3ccc(C(=O)N4CCNCC4)cc3)cc2)cc(O)c1=O |  |  |  | Papp A→B | 0.2 ×10⁻⁶ cm/s |
| CC(C)C[C@H](NC(=O)[C@@H]1COCCCCCC(=O)NCC(=O)N2CCC[C@H]2C(=O)N1)C(=O)[C@@]1(C)CO1 | 10 µM | 2 h | pH 7.4 | Papp A→B | 0.454 ×10⁻⁶ cm/s |
| CCn1cc(C2CC2)c2c(Cc3ccc(C(F)(F)F)nc3)n(C)nc2c1=O |  |  |  | Papp A→B | 38.7 ×10⁻⁶ cm/s |
| CCCCC(CC)CNC(=N)NC(=N)NCCCCCCNC(=N)NC(=N)NCC(CC)CCCC (stereo not shown) | 5 µM | 2 h |  | Papp B→A | 0.37 ×10⁻⁶ cm/s |
